Source: ChEMBL document CHEMBL1128731, “Furanfurin and thiophenfurin: two novel tiazofurin analogues. Synthesis, structure, antitumor activity, and interactions with inosine monophosphate dehydrogenase” (J Med Chem, 1995)

How the values were obtained:
LoVo = assay: Inhibitory concentration against LoVo human colon adenocarcinoma cell lines; type: functional, cell-based
Method in brief: (§1)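 Cells in log phase plated with a range of drug concentrations (B16 5×10^3 cells/well; P388, L1210, LLC 10^4 cells/well; HL-60, K562, LoVo 2.5×10^5 cells/well). Growth read by modified MTT after 72 h drug contact at 37 °C. IC50 taken as the concentration reducing optical absorption by 50%, from Chou regression analysis. Maximum concentration tested 200 μM.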

K562 [1] = assay: Compound was tested for its effect on IMP ribonucleotide levels of K562 cell at 10 uM concentration; type: functional, Homo sapiens
Method in brief: (§2)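 K562 cells (1×10^7) were treated with saline or agent for 2 h at 37 °C, harvested by centrifugation and washed with cold saline. They were extracted with cold 10% trichloroacetic acid, neutralized with 0.5 M tri-n-octylamine in freon, and analyzed by HPLC. Levels are in nmol/g and expressed as % of saline control. Significance was set at p < 0.05.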

K562 [2] = assay: Compound was tested for its effect on IMP ribonucleotide levels of K562 cell at 100 uM concentration; type: functional, Homo sapiens; method in brief: as §2
Mus musculus [3] = assay: Compound was tested for ratio of survival time of treated to control mice x100 at 25 mg/kg dose; type: functional
Method in brief: (§3)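 Female BD2F1 mice (8 weeks old, 20–22 g), eight per group, injected ip with 10^5 L1210 leukemia cells on day 0. Starting 24 h later, drug dissolved in 0.9% NaCl given ip once daily for 9 consecutive days. % T/C = survival time of treated/control mice × 100. Body weight change tracked from start to end of treatment.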

K562 [4] = assay: compound was tested for its effect on IMPDH activity against K562 cells at 10 uM concentration; type: functional, Homo sapiens
Method in brief: (§4)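 K562 cells (1×10^6/mL, log phase) exposed 2 h at 37 °C to 10, 50 or 100 μM drug, or to saline. Cells washed and lysed in Tris-HCl pH 7.4/NaCl/MgCl2/NP-40/aprotinin, and the 13000g supernatant used as enzyme. Enzyme incubated 30 min at 37 °C with 286 μM [2,8-3H]IMP and 1 mM NAD. Tritium release counted; activity in nmol XMP/h/mg protein, as % of saline control.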

K562 [5] = assay: Compound was tested for its effect on CTP ribonucleotide levels of K562 cell at 50 uM concentration; type: functional, Homo sapiens; method in brief: as §2
L1210 = assay: Inhibitory concentration against L1210 murine lymphocytic leukemia; type: functional, cell-based; details: Mus musculus; method in brief: as §1
Mus musculus [6] = assay: Compound was tested for ratio of survival time of treated to control mice x100 at 400 mg/kg dose; type: functional; method in brief: as §3
K562 [7] = assay: Compound was tested for its effect on GTP ribonucleotide levels of K562 cell at 10 uM concentration; type: functional, Homo sapiens; method in brief: as §2
K562 [8] = assay: Compound was tested for its effect on CTP ribonucleotide levels of K562 cell at 10 uM concentration; type: functional, Homo sapiens; method in brief: as §2
[9] = IC50 ratio against bone marrow samples to HL-60; type: functional
Method in brief: (§5)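 Antiproliferative assay scoring [125I]-5-iodo-2'-deoxyuridine incorporation into DNA after 72 h drug–cell contact. Run on normal human bone marrow from five donors and in three assays on HL-60. Ratio is antilog(mean log IC50 or IC90) on bone marrow over the same on HL-60. Range limits are antilog(mean log IC50 ± 2SD).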

K562 [10] = assay: Compound was tested for its effect on GTP ribonucleotide levels of K562 cell at 50 uM concentration; type: functional, Homo sapiens; method in brief: as §2
K562 [11] = assay: Compound was tested for its effect on IMPDH activity against K562 cells at 10 uM concentration; type: functional, Homo sapiens
Method in brief: (§6)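 Log-phase K562 cells (1×10^6/mL) were exposed to saline or agent for 2 h at 37 °C, washed and lysed (Tris-HCl pH 7.4, NaCl, MgCl2, 0.5% NP-40, aprotinin). The cleared supernatant was incubated 30 min at 37 °C with 286 μM [2,8-3H]IMP and 1 mM NAD. Tritium release was counted by scintillation. Activity is nmol XMP/h/mg protein, also given as % of control.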

K562 [12] = assay: Compound was tested for its effect on AMP ribonucleotide levels of K562 cell at 100 uM concentration; type: functional, Homo sapiens; method in brief: as §2
K562 [13] = assay: Compound was tested for its effect on ATP ribonucleotide levels of K562 cell at 50 uM concentration; type: functional, Homo sapiens; method in brief: as §2
K562 [14] = assay: Compound was tested for its effect on GMP ribonucleotide levels of K562 cell at 10 uM concentration; type: functional, Homo sapiens; method in brief: as §2
K562 [15] = assay: Compound was tested for its effect on CTP ribonucleotide levels of K562 cell at 100 uM concentration; type: functional, Homo sapiens; method in brief: as §2
K562 [16] = assay: Compound was tested for its effect on ATP ribonucleotide levels of K562 cell at 100 uM concentration; type: functional, Homo sapiens; method in brief: as §2
Mus musculus [17] = assay: Compound was tested for ratio of survival time of treated to control mice x100 at 6.2 mg/kg dose; type: functional; method in brief: as §3
K562 [18] = assay: Compound was tested for its effect on AMP ribonucleotide levels of K562 cell at 10 uM concentration; type: functional, Homo sapiens; method in brief: as §2
K562 [19] = assay: Compound was tested for its effect on NAD ribonucleotide levels of K562 cell at 100 uM concentration; type: functional, Homo sapiens; method in brief: as §2
K562 [20] = assay: Compound was tested for its effect on IMPDH activity against K562 cells at 50 uM concentration; type: functional, Homo sapiens; method in brief: as §6
K562 [21] = assay: Compound was tested for its effect on GTP ribonucleotide levels of K562 cell at 100 uM concentration; type: functional, Homo sapiens; method in brief: as §2
Mus musculus [22] = assay: Average weight change of mice from onset to termination of drug treatment at 400 mg/kg dose; early death due to toxicity; type: functional, organism-based; parameters: dose 400 mg/kg
Method in brief: (§7)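 Female BD2F1 mice (8 weeks, 20–22 g), eight per group, injected ip with 10^5 L1210 cells on day 0. From 24 h later, drug in 0.9% NaCl was given ip once daily for 9 days. Body weight change was averaged from onset to termination of treatment. Early deaths from toxicity were recorded.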

K562 [23] = assay: Compound was tested for its effect on GDP ribonucleotide levels of K562 cell at 50 uM concentration; type: functional, Homo sapiens; method in brief: as §2
B16 = assay: Inhibitory concentration against B16 melanoma cell lines; type: functional, cell-based; details: Mus musculus; method in brief: as §1
K562 [24] = assay: Compound was tested for its effect on NAD ribonucleotide levels of K562 cell at 50 uM concentration; type: functional, Homo sapiens; method in brief: as §2
K562 [25] = assay: compound was tested for its effect on IMPDH activity against K562 cells at 100 uM concentration; type: functional, Homo sapiens; method in brief: as §4
[26] = IC90 ratio against bone marrow samples to HL-60; type: functional; method in brief: as §5
[27] = test system: Lewis lung carcinoma cell line; assay: Inhibitory concentration against LLC Lewis lung carcinoma; type: functional, cell-based; details: Mus musculus; method in brief: as §1
K562 [28] = assay: Inhibitory concentration against K562 human myelogenous leukemia cell line; type: functional, cell-based; method in brief: as §1
K562 [29] = assay: Compound was tested for its effect on UDP ribonucleotide levels of K562 cell at 100 uM concentration; type: functional, Homo sapiens; method in brief: as §2
K562 [30] = assay: Compound was tested for its effect on GMP ribonucleotide levels of K562 cell at 50 uM concentration; type: functional, Homo sapiens; method in brief: as §2
K562 [31] = assay: Compound was tested for its effect on CDP ribonucleotide levels of K562 cell at 100 uM concentration; type: functional, Homo sapiens; method in brief: as §2
Mus musculus [32] = assay: Average weight change of mice from onset to termination of drug treatment at 100 mg/kg dose; early death due to toxicity; type: functional, organism-based; parameters: dose 100 mg/kg; method in brief: as §7

Structure (SMILES): NC(=O)c1csc([C@@H]2O[C@H](CO)[C@@H](O)[C@H]2O)c1
- IC50 (LoVo): 102 µM
- Control (K562 [1]): 314%
- Control (K562 [2]): 689%
- T/C (Mus musculus [3]): 168%
- Control (K562 [4]): 56%
- Control (K562 [5]): 32%
- IC50 (L1210): 7.6 µM
- T/C (Mus musculus [6]): <100%
- Control (K562 [7]): 71%
- Control (K562 [8]): 32%
- Ratio [9]: 21.9
- Control (K562 [10]): 58%
- Activity (K562 [11]): 2.8
- Control (K562 [12]): 131%
- Control (K562 [13]): 88%
- Control (K562 [14]): 98%
- Control (K562 [15]): 32%
- Control (K562 [16]): 81%
- T/C (Mus musculus [17]): 155%
- Control (K562 [18]): 156%
- Control (K562 [19]): 63%
- Activity (K562 [20]): 1.85
- Control (K562 [21]): 58%
- Change (Mus musculus [22]): Toxic
- Control (K562 [23]): 79%
- IC50 (B16): 25.8 µM
- Control (K562 [24]): 66%
- Control (K562 [25]): 22%
- Ratio [26]: >10
- IC50 [27]: 11.2 µM
- IC50 (K562 [28]): 8.8 µM
- Control (K562 [29]): 131%
- Control (K562 [30]): 90%
- Control (K562 [31]): 99%
- Change (Mus musculus [32]): Toxic
